In brackets after ≈: the same amount, converted by molar mass.
Columns and labels:
Candida albicans = experiment: Antifungal activity against Candida albicans MTCC 227 by broth microdilution method; type: functional
[1] = system: Mycobacterium tuberculosis; experiment: Growth inhibition of Mycobacterium tuberculosis H37Rv at 6.25 ug/mL after 12 to 28 days relative to control; type: functional
Salmonella typhi = experiment: Antibacterial activity against Salmonella typhi MTCC 98 by broth microdilution method; type: functional, Salmonella enterica subsp. enterica serovar Typhi; conditions: Salmonella enterica
Streptococcus pneumoniae = experiment: Antibacterial activity against Streptococcus pneumoniae MTCC 1936 by broth microdilution method; type: functional
Method in brief: (§1)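 Broth microdilution per NCCLS, with serial dilutions in Mueller Hinton broth and DMSO as diluent. Tubes were incubated overnight at 37 °C. MIC was the lowest concentration giving no visible growth, with the control organism's MIC read to verify concentrations. Tubes without growth were subcultured overnight at 37 °C to judge bacteriostatic versus bactericidal action.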

Clostridium tetani = experiment: Antibacterial activity against Clostridium tetani MTCC 449 by broth microdilution method; type: functional
Plasmodium falciparum = experiment: Antimalarial activity against trophozoite stage of chloroquine-sensitive Plasmodium falciparum 3D7 infected in human erythrocytes after 48 hrs; type: functional, organism-based; conditions: 3D7, 48 h
Method in brief: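 Parasites were kept in continuous culture in A+ human erythrocytes in RPMI with 10% human serum. Sorbitol-synchronized trophozoites at 1–2% parasitaemia and 2.5% haematocrit were exposed to serial dilutions (maximum 1 mg/ml; 0.02% final DMSO) for 48 h at 37 °C. Growth inhibition was measured; chloroquine and quinine served as positive controls. IC50 came from duplicate experiments.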

Bacillus subtilis = experiment: Antibacterial activity against Bacillus subtilis MTCC 441 by broth microdilution method; type: functional; method in brief: as §1
Aspergillus fumigatus = experiment: Antifungal activity against Aspergillus fumigatus MTCC 3008 by broth microdilution method; type: functional
Vibrio cholerae = experiment: Antibacterial activity against Vibrio cholerae MTCC 3906 by broth microdilution method; type: functional
Escherichia coli = experiment: Antibacterial activity against Escherichia coli MTCC 443 by broth microdilution method; type: functional; method in brief: as §1

| SMILES | MIC (Candida albicans) | inhibition at 6.25 µg/mL [1] | MIC (Salmonella typhi) | MIC (Streptococcus pneumoniae) | MIC (Clostridium tetani) | IC50 (Plasmodium falciparum) | MIC (Bacillus subtilis) | MIC (Aspergillus fumigatus) | MIC (Vibrio cholerae) | MIC (Escherichia coli) |
| --- | --- | --- | --- | --- | --- | --- | --- | --- | --- | --- |
| CC1(C)CC(=O)C2=C(C1)N(Nc1ccc(Br)cc1)C(N)=C(C#N)C2c1cc2ccccc2nc1Cl (stereo not given) | > 1000 µg/mL | 33% | 250 µg/mL (≈ 455 µM) | 100 µg/mL (≈ 182 µM) | 500 µg/mL (≈ 911 µM) | 0.54 µg/mL (≈ 0.984 µM) | 200 µg/mL (≈ 364 µM) | > 1000 µg/mL | 100 µg/mL (≈ 182 µM) | 250 µg/mL (≈ 455 µM) |
| CC1(C)CC(=O)C2=C(C1)N(Nc1ccc(Cl)cc1)C(N)=C(C#N)C2c1cc2cc(Cl)ccc2nc1Cl (stereo not given) | > 1000 µg/mL | 87% | 100 µg/mL (≈ 186 µM) | 200 µg/mL (≈ 371 µM) | 200 µg/mL (≈ 371 µM) | 0.028 µg/mL (≈ 0.052 µM) | 200 µg/mL (≈ 371 µM) | > 1000 µg/mL | 100 µg/mL (≈ 186 µM) | 62.5 µg/mL (≈ 116 µM) |
| COc1ccc(NN2C(N)=C(C#N)C(c3cc4ccccc4nc3Cl)C3=C2CC(C)(C)CC3=O)cc1 (stereo not given) | > 1000 µg/mL | 44% | 200 µg/mL (≈ 400 µM) | 200 µg/mL (≈ 400 µM) | 250 µg/mL (≈ 500 µM) | 0.025 µg/mL (≈ 0.05 µM) | 500 µg/mL (≈ 1000 µM) | > 1000 µg/mL | 250 µg/mL (≈ 500 µM) | 250 µg/mL (≈ 500 µM) |

Source: ChEMBL document CHEMBL2040757, “New N-arylamino biquinoline derivatives: synthesis, antimicrobial, antituberculosis, and antimalarial evaluation” (Eur J Med Chem, 2012)
